Measurements taken from ChEMBL document CHEMBL3259728, “Design, synthesis and biological evaluation of some novel substituted quinazolines as antitumor agents” (2014).

test system: MDA-MB-231; assay: Growth inhibition of human MDA-MB-231 cells at 10 uM after 48 hrs by SRB assay; type: functional; details: MDA-MB-231, 48 h, read-out: GI
How it was run: (§1)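 NCI-60 primary one-dose screen run at the US NCI, with human tumour lines from nine cancer types. Compound added once at 10^-5 M, followed by 48 h incubation. End point was sulforhodamine B protein staining read spectrophotometrically. Result given as percent growth of treated cells against untreated controls, reported as % growth inhibition.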

SMILES	inhibition of growth at 10 µM
Cc1ccc(C(=O)Nc2ccc(Cl)cc2C(=O)NCc2ccccc2)cc1	< 10%

test system: DU-145; assay: Growth inhibition of human DU145 cells at 10 uM after 48 hrs by SRB assay; type: functional; details: DU-145, 48 h, read-out: GI; how it was run: as §1

SMILES	inhibition of growth at 10 µM
Cc1ccc(C(=O)Nc2ccc(Cl)cc2C(=O)NCc2ccccc2)cc1	< 10%

test system: not listed separately; assay: Growth inhibition of human HCC2998 cells at 10 uM after 48 hrs by SRB assay; type: functional; details: HCC 2998, 48 h, read-out: GI; how it was run: as §1

SMILES	inhibition of growth at 10 µM
Cc1ccc(C(=O)Nc2ccc(Cl)cc2C(=O)NCc2ccccc2)cc1	14%

test system: SR; assay: Growth inhibition of human SR cells at 10 uM after 48 hrs by SRB assay; type: functional; details: read-out: GI; how it was run: as §1

SMILES	inhibition of growth at 10 µM
Cc1ccc(C(=O)Nc2ccc(Cl)cc2C(=O)NCc2ccccc2)cc1	63%

test system: TK-10; assay: Growth inhibition of human TK10 cells at 10 uM after 48 hrs by SRB assay; type: functional; details: TK-10, 48 h, read-out: GI; how it was run: as §1

SMILES	inhibition of growth at 10 µM
Cc1ccc(C(=O)Nc2ccc(Cl)cc2C(=O)NCc2ccccc2)cc1	< 10%

test system: not listed separately; assay: Growth inhibition of human SF539 cells at 10 uM after 48 hrs by SRB assay; type: functional; details: SF-539, 48 h, read-out: GI; how it was run: as §1

SMILES	inhibition of growth at 10 µM
Cc1ccc(C(=O)Nc2ccc(Cl)cc2C(=O)NCc2ccccc2)cc1	16%

test system: not listed separately; assay: Growth inhibition of human LOXIMVI cells at 10 uM after 48 hrs by SRB assay; type: functional; details: LOX IMVI, read-out: GI; how it was run: as §1

SMILES	inhibition of growth at 10 µM
Cc1ccc(C(=O)Nc2ccc(Cl)cc2C(=O)NCc2ccccc2)cc1	21%

test system: not listed separately; assay: Growth inhibition of human UACC257 cells at 10 uM after 48 hrs by SRB assay; type: functional; details: UACC-257, 48 h, read-out: GI; how it was run: as §1

SMILES	inhibition of growth at 10 µM
Cc1ccc(C(=O)Nc2ccc(Cl)cc2C(=O)NCc2ccccc2)cc1	15%

test system: not listed separately; assay: Growth inhibition of human OVCAR4 cells at 10 uM after 48 hrs by SRB assay; type: functional; details: OVCAR-4, 48 h, read-out: GI; how it was run: as §1

SMILES	inhibition of growth at 10 µM
Cc1ccc(C(=O)Nc2ccc(Cl)cc2C(=O)NCc2ccccc2)cc1	21%

test system: not listed separately; assay: Growth inhibition of human BT549 cells at 10 uM after 48 hrs by SRB assay; type: functional; details: BT-549, 48 h, read-out: GI
How it was run: (§2)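 NCI primary one-dose screen. A single concentration of 10^-5 M was added to the cell culture, followed by 48 h incubation and an SRB protein-dye endpoint read spectrophotometrically. Results are growth percentage relative to untreated control cells, reported as % growth inhibition.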

SMILES	inhibition of growth at 10 µM
Cc1ccc(C(=O)Nc2ccc(Cl)cc2C(=O)NCc2ccccc2)cc1	< 10%

test system: 786-0; assay: Growth inhibition of human 786-0 cells at 10 uM after 48 hrs by SRB assay; type: functional; details: 786-0, 48 h, read-out: GI; how it was run: as §2

SMILES	inhibition of growth at 10 µM
Cc1ccc(C(=O)Nc2ccc(Cl)cc2C(=O)NCc2ccccc2)cc1	< 10%

test system: PC-3; assay: Growth inhibition of human PC3 cells at 10 uM after 48 hrs by SRB assay; type: functional; details: PC-3, 48 h, read-out: GI; how it was run: as §1

SMILES	inhibition of growth at 10 µM
Cc1ccc(C(=O)Nc2ccc(Cl)cc2C(=O)NCc2ccccc2)cc1	24%

test system: HT-29; assay: Growth inhibition of human HT-29 cells at 10 uM after 48 hrs by SRB assay; type: functional; details: HT-29, 48 h, read-out: GI; how it was run: as §1

SMILES	inhibition of growth at 10 µM
Cc1ccc(C(=O)Nc2ccc(Cl)cc2C(=O)NCc2ccccc2)cc1	77%

test system: NCI-H226; assay: Growth inhibition of human NCI-H226 cells at 10 uM after 48 hrs by SRB assay; type: functional; details: NCI-H226, 48 h, read-out: GI; how it was run: as §1

SMILES	inhibition of growth at 10 µM
Cc1ccc(C(=O)Nc2ccc(Cl)cc2C(=O)NCc2ccccc2)cc1	< 10%

test system: not listed separately; assay: Growth inhibition of human RXF393 cells at 10 uM after 48 hrs by SRB assay; type: functional; details: RXF 393, 48 h, read-out: GI; how it was run: as §1

SMILES	inhibition of growth at 10 µM
Cc1ccc(C(=O)Nc2ccc(Cl)cc2C(=O)NCc2ccccc2)cc1	13%

test system: NCI-H522; assay: Growth inhibition of human NCI-H522 cells at 10 uM after 48 hrs by SRB assay; type: functional; details: NCI-H522, 48 h, read-out: GI; how it was run: as §1

SMILES	inhibition of growth at 10 µM
Cc1ccc(C(=O)Nc2ccc(Cl)cc2C(=O)NCc2ccccc2)cc1	47%

test system: U-251; assay: Growth inhibition of human U251 cells at 10 uM after 48 hrs by SRB assay; type: functional; details: U-251, 48 h, read-out: GI; how it was run: as §1

SMILES	inhibition of growth at 10 µM
Cc1ccc(C(=O)Nc2ccc(Cl)cc2C(=O)NCc2ccccc2)cc1	19%

test system: not listed separately; assay: Growth inhibition of human OVCAR8 cells at 10 uM after 48 hrs by SRB assay; type: functional; details: OVCAR-8, 48 h, read-out: GI; how it was run: as §1

SMILES	inhibition of growth at 10 µM
Cc1ccc(C(=O)Nc2ccc(Cl)cc2C(=O)NCc2ccccc2)cc1	13%

test system: IGROV-1; assay: Growth inhibition of human IGROV1 cells at 10 uM after 48 hrs by SRB assay; type: functional; details: IGROV-1, 48 h, read-out: GI; how it was run: as §1

SMILES	inhibition of growth at 10 µM
Cc1ccc(C(=O)Nc2ccc(Cl)cc2C(=O)NCc2ccccc2)cc1	16%
